In the library only some 3% were active in any assay of this set; here they are far more common.
Hsp70 activator: switches on Hsp70 transcription | HeLa Hsp70 promoter luciferase reporter, luminescence; scaled: vehicle 0, proteasome-inhibitor control 100% | activation, % at 10 µM | hit rate 0.04% among 200,000 | AID 1203;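 active means activation above the mean across all tested compounds plus 3 SD, cutoff set per campaign, cut at about 5.5% in these data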;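 further: 100% = MG132 at 30 µM as the positive control and 0% = DMSO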
Wee1 degr inh: blocks degradation of human Wee1 kinase | P30291 | HeLa Luc-Wee1K328M stability, luciferase luminescence; 100% = proteasome inhibitor MG132 effect | reporter increase, % at 5 µM | hit rate 1.2% among 220,000 | AID 1321;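 active means activation above the mean of all tested compounds plus 3 SD, set per screening run, cut at about 8.8% in these data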;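 further: cells exposed to compound for 20 h before luminescence read; 0% = DMSO alone and 100% = MG132 at 30 µM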
NPY2 pot ag: potentiators or agonists of human neuropeptide Y receptor Y2 | hit rate 0.45% among 220,000 | cells expressing NPY-Y2, potentiator/agonist read-out | AID 1359 | P49146 | activation, % at 3.6 µM; in the data active means activation above about 27%;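 further: cells stimulated with NPY near EC25 plus isoproterenol at EC100; 0% = vehicle plus submaximal agonist and 100% = vehicle plus saturating agonist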
NPY-Y1 PAM-ag: potentiates or activates human NPY-Y1 receptor. hit rate 0.37% among 220,000. activation, % at 3.6 µM. NPY-Y1 expressing cells, potentiator/agonist activation. P25929; in the data active means activation above about 33%, passing the limit was not always enough;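 further: cells stimulated with NPY at EC10 then isoproterenol at EC100; 0% = low agonist plus stimulus and 100% = saturating agonist plus stimulus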
Target sequence (P25929 whole entry, looked up): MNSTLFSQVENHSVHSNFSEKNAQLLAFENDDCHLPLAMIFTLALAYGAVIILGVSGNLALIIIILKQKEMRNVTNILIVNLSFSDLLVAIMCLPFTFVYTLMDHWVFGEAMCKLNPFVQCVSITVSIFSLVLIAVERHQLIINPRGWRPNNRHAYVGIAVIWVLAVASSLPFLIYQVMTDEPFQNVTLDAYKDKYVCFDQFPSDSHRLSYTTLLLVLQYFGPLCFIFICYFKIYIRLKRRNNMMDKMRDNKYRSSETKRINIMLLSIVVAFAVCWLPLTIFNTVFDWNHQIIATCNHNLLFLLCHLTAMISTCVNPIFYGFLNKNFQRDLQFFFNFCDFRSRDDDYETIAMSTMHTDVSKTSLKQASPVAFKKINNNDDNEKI
NPY Y1 blocker: antagonists of human neuropeptide Y receptor Y1; P25929; HEK293-CNG Y1 cells, membrane potential fluorescence; NPY at EC95, then isoproterenol; inhibition, % at 3.6 µM; hit rate 1% among 200,000; AID 1040;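 active means inhibition above the campaign mean inhibition of all tested compounds plus 3 SD, cut at about 20% in these data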;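 further: 0% = DMSO wells given NPY plus isoproterenol and 100% = isoproterenol alone without NPY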
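Test system – HEK293 Y1/CNG channel cell line · Also added – NPY agonist 25 nM, then isoproterenol 1 µM plus Ro 20-1724 25 µM · Compound dosing – one concentration, 3.6 µM, in 0.4% DMSO · Schedule – compound incubation 1 h at room temperature, readout 45 min post-stimulation · Technique – fluorescence, membrane potential probe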
NPY Y2 blocker: blocks the human neuropeptide Y Y2 receptor; NPY-Y2 expressing cells, antagonist mode; AID 793; P49146; inhibition, % at 2.7 µM; hit rate 0.99% among 140,000;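 further: 0% = vehicle with agonist challenge and 100% = reference antagonist with challenge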
NPY1 antag conf: human NPY-Y1 antagonism, confirmation | shares compounds with NPY Y1 blocker | HEK293-CNG NPY-Y1, membrane potential fluorescence, cAMP; NPY challenge against isoproterenol-raised cAMP | inhibition, % at 3.6 µM | hit rate 21% among 1,200 | AID 1254; in the data active means inhibition above about 20%;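 further: 0% = vehicle with agonist plus stimulus and 100% = stimulus alone without agonist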
NPY-Y2 antag ct: counter-screen for NPY-Y1 antagonists: human NPY-Y2 antagonism; AID 1255; hit rate 28% among 1,200; shares compounds with NPY Y1 blocker; inhibition, % at 3.6 µM; HEK293 NPY-Y2 CNG membrane potential fluorescence; cells given NPY, then isoproterenol;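 further: 0% = DMSO with agonist challenge and 100% = reference antagonist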
The depositor's hits bear a star; . = not tested or not shown. Unless noted, no stated cut-off is given here; in the data, active means inhibition above about 17%; inactive means the rest.

SMILES	Hsp70 activator	Wee1 degr inh	NPY2 pot ag	NPY-Y1 PAM-ag	NPY Y1 blocker	NPY Y2 blocker	NPY1 antag conf	NPY-Y2 antag ct
CCOC(=O)C1(CCOC)CCN(Cc2ccc(C3CCCCO3)s2)CC1 (stereo not given)	0	3	-21	-16	5	.	.	.
O=C(O)CC(Cc1ccccc1)c1ccc2c(c1)OCO2 (stereo not given)	0	-5	-28	-21	23*	8	13	12
O=Cc1cc2ccccc2nc1SCc1ccc(Cl)cc1	0	1	-13	9	26*	2	-5	7
Cc1cc2nnc(SCCCCN3C(=O)c4ccccc4C3=O)n2c2ccccc12	0	-1	-14	-19	12	2	.	.
CCOC(=O)CSc1nc(C(C)C)nc2sc(C)c(C)c12	0	-2	-36	-43	23*	.	39*	41*
CCCCC(O)(CCCC)C(=O)NN(C(=O)OCC)c1ccccc1	0	0	-11	-24	34*	16	10	9
FC(F)(F)c1ccccc1NC(=S)NN=C1CCCCCC1	0	1	-10	16	-4	.	.	.
CCOC(=O)c1c(NC(C)=O)sc2c(OCC(O)CN(CC)CC)c(Br)ccc12 (stereo not given)	0	-1	-82	-181	80*	.	104*	117*
N=c1sccn1CC(=O)Nc1ccc(SC(F)F)cc1	0	-2	5	-9	2	.	.	.
CCOC(=O)CN(c1ccccn1)S(=O)(=O)c1ccc(OC)cc1	0	-2	0	-8	-4	.	.	.
COc1ccc(NC(=S)NC(NC(=O)c2cccc(C)c2)C(Cl)(Cl)Cl)c([N+](=O)[O-])c1 (stereo not given)	0	-2	3	-29	3	5	.	.
CCOC(=O)C[N+](C)(C)CCOC1CC2CCC1(C)C2(C)C (stereo not given)	0	-1	-7	-28	24*	.	10	6
COc1ccc(C/C(C)=N\NC(=O)c2cn(C)c3ccccc23)cc1OC	.	-1	-1	8	.	.	.	.
Cc1cc(C)n(C(=O)C2CCCN2S(=O)(=O)c2ccc(Cl)cc2)n1 (stereo not given)	1	0	-11	13	25*	-1	-1	1
CN(C(=O)CCl)C1CCCc2ccccc21 (stereo not given)	-1	-1	3	-19	9	.	.	.
CCCCN(CC)CCCNC(=O)c1cn(CC)c2ccc(S(=O)(=O)N3CCc4ccccc4C3)cc2c1=O	0	6	-5	-13	22*	.	16	29*
O=C(NCC1CCCO1)c1ccc(NC(=O)C2CC=CCC2C(=O)O)cc1 (stereo not given)	0	-3	-2	-18	7	1	.	.
COc1cc(-c2noc(-c3ccccc3C(=O)NCc3ccco3)n2)cc(OC)c1OC	0	-2	-7	-25	25*	3	6	5
O=C(NC1CCCC1)C(c1ccsc1)N(C(=O)Cc1cccs1)c1ccccc1 (stereo not given)	0	0	2	1	4	1	.	.
O=C(Cc1cccs1)N(CC1CCCO1)C1(C(=O)NC2CCCC2)CCCCC1 (stereo not given)	0	-1	-10	-17	36*	.	14	8
Cc1ccc(-n2cc(CNCCn3nc(C)cc3C)c(-c3ccc(F)cc3)n2)cc1	0	-4	-7	-19	26*	.	27*	14
Cc1cc(Cl)c(S(=O)(=O)N/N=C/c2ccc3c(c2)OCO3)c(Cl)c1	0	0	-5	-22	20*	7	9	14
Cc1cccc(C(=O)N2CCN=C2SCc2ccc([N+](=O)[O-])cc2)c1	0	-3	-6	-15	14	.	.	.
COc1ccc(Cl)cc1C(=O)NC(C)C	0	1	10	-3	9	.	.	.
COc1ccnc(Oc2ccc(F)cc2)c1-c1ncn[nH]1	0	-1	10	7	2	.	.	.
SMILES	Hsp70 activator	Wee1 degr inh	NPY2 pot ag	NPY-Y1 PAM-ag	NPY Y1 blocker	NPY Y2 blocker	NPY1 antag conf	NPY-Y2 antag ct
COc1ccc(C2=NOC(C(=O)NCc3ccc(F)cc3)C2)cc1OC (stereo not given)	0	-1	-12	-12	33*	9	7	16
CC(Oc1ccc2oc(-c3ccccc3)c(C(=O)O)c2c1)C(=O)O (stereo not given)	0	-1	-9	-19	6	-1	.	.
COc1ccc(-c2cc(-c3n[nH]c(=S)n3-c3cccc4ccccc34)[nH]n2)cc1	0	0	-28	-23	55*	.	85*	101*
COc1ccc(CSc2nc3ccccc3c(=O)n2CCCN2CCOCC2)cc1F	0	0	-22	-35	28*	.	14	14
Cc1ccccc1NC(=O)C1CCCN(S(=O)(=O)c2cccc3cccnc23)C1 (stereo not given)	0	-1	-9	8	96*	0	2	3
CCc1nc(N2CCN(C(=O)c3ccccc3)CC2)c2c3c(sc2n1)CCCC3	0	-1	-8	-21	22*	.	9	10
Cc1cc(C)c(S(=O)(=O)N(CC(=O)N2CCOCC2)C2CCCCC2)c(C)c1	0	0	6	-3	10	1	.	.
CC(=O)C1=C(C)OC(N)=C(C#N)C1c1ccncc1 (stereo not given)	0	-3	-9	-2	-1	2	.	.
CSc1nnc(C)c(=O)n1COC(=O)COc1ccccc1C	0	5	-6	0	-3	-2	.	.
CC1=CC(C)(C)n2c(O)c(N=N)c3cc(C)cc1c32	0	6	-5	-59	23*	11	14	22*
O=C(Nc1ccc(N2CCOCC2)c(Cl)c1)c1ccc([N+](=O)[O-])o1	0	3	8	13	-1	.	.	.
CCCN1C(=O)/C(=C/c2ccc(N3CCOCC3)cc2)NC1=S	0	2	18	13	-5	.	.	.
CN(C)Cc1ccc(F)cc1Sc1ccc(Cl)cc1Cl	0	-1	-21	-68	22*	11	11	17
C=CCn1c(SCC(=O)Nc2sccc2C(N)=O)nc2ccccc2c1=O	0	-1	7	-3	3	3	.	.
Cc1ccc(S(=O)(=O)N2CCOCC2)cc1NC(=O)CN1CCC(Cc2ccccc2)CC1	0	2	-38	-9	30*	.	11	15
CCn1nc(CC(=O)Nc2nnc(CC(=O)N3CCCC3)s2)c2ccccc2c1=O	0	2	-20	-18	20*	4	-1	4
CC1=CC(C)(C)N(C(=O)CNC2CCCCC2)c2cc(C)ccc21	0	-2	-5	-2	25*	.	21*	7
c1ccc(-n2cc(CN3CCCC(CN4CCCC4)C3)c(-c3ccc4c(c3)OCO4)n2)cc1 (stereo not given)	0	-2	-25	-36	32*	.	14	27*
Cc1cccc(NC(=O)NNC(=O)c2cc3ccccc3cc2O)c1C	0	0	-5	-21	24*	.	15	13
CSc1cc(-c2ccccc2)n(Cc2ccc(Cl)cc2Cl)c(=O)c1C#N	0	1	-11	-13	24*	2	0	2
